T cell HTS: T cell immune modulation candidate; hit rate 0.068% among 330,000; response (vesicle binding), % at 7 µM; 2C CD8+ T cell-vesicle binding, flow cytometry; active compounds read low;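 active means response, share of CD8 T cells binding vesicles, and their 90th percentile fluorescence all below set limits, cut at about 80% in these data, passing the limit was not always enough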;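 further: values below 100% mean blocked vesicle binding to the CD8+ T cells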
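Assay system: 2C TCR transgenic mouse naive CD8+ T cells, MACS-purified | Read-out: CD8+ gate FL2 mean fluorescence as % of same-row positive control | Signal: High-throughput flow cytometry with anti-B7-1 and anti-CD8 staining | Timing: Binding step 1.5 h, 37 °C, antibody labelling 20 min, ice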
UPR XBP1 act: activators of adaptive arm of unfolded protein response (XBP1); activation, % at 20 µM; hit rate 0.33% among 330,000; CHO-XBP1 luciferase reporter, IRE1-XBP1 UPR activation, luminescence; percent of tunicamycin response, DMSO as zero;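 active means versus positive control, 20 µM dose yields 30% or more activation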;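 further: 100% = tunicamycin at 10 µg/mL and 0% = DMSO only wells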
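Test system: CHO-XBP1 luciferase reporter cells | Buffer or medium: Serum-containing F12 medium, 10% FBS | Schedule: 6 h compound exposure at 37 °C, 5% CO2 | Detection: Steady-Glo luciferase glow luminescence, 10 min after reagent addition | Read-out basis: Activation, % of tunicamycin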
B2AR ag: agonists of human beta-2 adrenergic receptor inducing internalization; Am2.2-beta2AR cells, FAP receptor internalization, flow cytometry; response, % (no concentration beside the values); hit rate 0.43% among 340,000; AID 504454;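 active means response above a set limit, near 3 SD of response in nonfluorescent compounds, cut at about 42% in these data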
Target sequence (P07550 whole entry, looked up): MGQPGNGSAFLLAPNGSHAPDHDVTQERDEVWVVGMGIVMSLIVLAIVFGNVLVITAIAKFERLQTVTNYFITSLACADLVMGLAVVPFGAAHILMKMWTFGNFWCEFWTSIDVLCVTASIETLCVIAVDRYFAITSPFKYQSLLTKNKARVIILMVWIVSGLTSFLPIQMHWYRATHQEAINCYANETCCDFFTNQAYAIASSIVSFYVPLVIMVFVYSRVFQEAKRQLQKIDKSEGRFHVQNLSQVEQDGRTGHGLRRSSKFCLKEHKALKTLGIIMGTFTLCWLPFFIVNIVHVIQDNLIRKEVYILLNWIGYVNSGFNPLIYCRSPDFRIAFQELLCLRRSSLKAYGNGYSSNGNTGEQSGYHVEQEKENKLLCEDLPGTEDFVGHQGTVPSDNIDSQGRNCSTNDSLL
UPR CHOP act: apoptotic UPR (CHOP) activation | activation, % at 10 µM | CHO-CHOP luciferase reporter, luminescence; percent of tunicamycin response over DMSO baseline | hit rate 0.34% among 330,000;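 active means at 10 µM dose, activation of 40% or more, normalized to positive control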;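 further: 100% = tunicamycin at 10 µg/mL and 0% = DMSO alone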
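Material: CHO-CHOP cells, stable luciferase reporter of PERK-eIF2a-CHOP signalling; quantity: 500 reporter cells seeded per well; buffer or medium: F12 medium containing 10% fetal bovine serum; compound: one dose, 10 µM in 0.5% DMSO; incubation: 6 h compound treatment, 37 °C; measured by: Steady-Glo luciferase luminescence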
CHOP UPR conf: confirmation of apoptotic unfolded protein response (CHOP) activators | activation, % at 10 µM | CHO-CHOP cells, CHOP-luciferase reporter luminescence; percent of tunicamycin response, DMSO as zero | shares compounds with UPR CHOP act | AID 463112 | hit rate 64% among 1,000; in the data active means activation above about 33%;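 further: 0% = DMSO wells and 100% = tunicamycin 10 µg/mL wells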
XBP1 UPR conf: adaptive UPR (XBP1) activation, confirmed | CHO-XBP1 IRE1-XBP1 luciferase reporter, luminescence | hit rate 63% among 1,000 | activation, % at 20 µM | shares compounds with UPR XBP1 act | AID 485299;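 active means reporter signal at least 30% of the positive control's activation in two or more of four replicate wells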;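 further: plate controls were DMSO negative control for no effect and tunicamycin 10 µg/mL positive control for full effect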
An asterisk follows results filed as active; i = inactive; / = no result shown. Most compounds without a hit are left out; they make up all but 1% or so of the library.

SMILES	T cell HTS	UPR XBP1 act	B2AR ag	UPR CHOP act	CHOP UPR conf	XBP1 UPR conf
CC(=O)C1C2c3ccccc3OC1(C)N=c1s/c(=C/c3cn(C)nc3C)c(=O)n12 (configuration not stated)	375	7	-2	0	/	/
O=C1NC(=O)C(=Cc2ccc(Sc3ccccc3)o2)C(=O)N1	288	9	-4	9	/	/
CC1CCC/C=C/C2CC(O)CC2C(O)/C=C/C(=O)O1 (configuration not stated)	236	18	23	123*	103*	/
NS(=O)(=O)c1ccc(N=Cc2c(O)n(C3CCCCC3)c(=O)n(C3CCCCC3)c2=O)cc1	361	46*	7	3	/	40*
CN1CSC(=S)N(C)C1	504	-2	7	40*	30	/
CC(NCC#Cc1ccccc1)C(O)c1ccccc1 (configuration not stated)	703	1	4	0	/	/
COC(=O)C1=C(c2cccc(OCc3ccccc3)c2)C[C@@H]2CC[C@H]1N2C(=O)NCc1ccccc1	338	-2	10	-1	/	/
Cc1ccsc1C(=O)C1CCCN(CCO)C1 (configuration not stated)	181	0	5	2	/	/
O=c1[nH]c(O)c(/C=C2/C=CC(c3cc(Cl)ccc3Cl)=N2)c(=O)[nH]1	178	68*	-23	13	/	111*
O=C1NC(=O)N(Cc2ccccc2Cl)C(=O)/C1=C/c1cccs1	214	47*	40	52*	50*	74*
C#CC[N+]1(C)[C@@H]2CC[C@H]1CC(OC(=O)C(CO)c1ccccc1)C2 (some centres not stated)	140	-1	-1	-1	/	/
O=C1NC(=O)N(Cc2ccccc2)C(=O)/C1=C\C=C\c1ccco1	265	-1	67*	161*	186*	/
CCCCCCn1c(=O)c(C(=O)Nc2ncccc2C)c(O)c2ccccc21	152	36*	-6	61*	27	/
Cc1ccc(N2C(=O)NC(=O)/C(=C\c3ccoc3)C2=O)cc1	256	-3	4	-1	/	/
Cc1cc(/C=C2\C(=O)NC(=O)N(Cc3ccccc3Cl)C2=O)c(C)n1-c1ccc(C(=O)O)cc1	824	-3	2	0	/	/
CN1C(=O)NC(=O)/C(=C\C=C\c2ccccc2[N+](=O)[O-])C1=O	156	-6	/	203*	263*	/
COC(=O)c1cn(C(=O)c2cccc3ccccc23)c2ccccc12	i	1	8	-1	/	/
O=C1NC(=O)C(=Cc2cn(CCOc3ccc4c(c3)OCO4)c3ccccc23)C(=O)N1	282	31*	42	11	/	79*
Cc1cccc(N2C(=O)NC(=O)/C(=C\c3cccn3-c3ccc(Cl)cc3)C2=O)c1	187	-3	14	419*	22	/
C/C(=C\c1ccc(N(C)C)cc1)[N+](=O)[O-]	150	-1	15	224*	150*	/
O=C1NC(=O)N(Cc2ccc(F)cc2)C(=O)/C1=C/c1cccs1	472	39*	22	8	/	40*
COC(=O)C1=C(c2cccc(OCc3ccccc3)c2)C[C@@H]2CC[C@H]1N2C(=O)NCCOc1ccccc1Cl	408	1	-9	7	/	/
CCCC[C@@H](C)C[C@@H](C)C(=O)N(C)[C@@H](CC(C)C)C(=O)N[C@H](C(=O)N(C)[C@H](C(=O)N1C[C@@H](O)C[C@H]1C(=O)N1C(=O)C=C[C@@H]1C)C(C)C)C(C)OC(C)=O (some centres not stated)	0	51*	36	73*	46*	74*
CCCCOc1ccc(CN2CCN(CC)CC2)cc1	562	0	-2	-1	/	/
CC1=Nc2ccccc2/C1=C/c1c(O)[nH]c(=O)[nH]c1=O	92	-5	19	2	/	/
Cc1ccc(C[n+]2c(-c3ccc(C)cc3)cc(-c3ccc(C)cc3)cc2-c2ccc(C)cc2)cc1	282	42*	-11	77*	238*	19
NC(N)=N/N=C/c1ccc(N(c2ccccc2)c2ccccc2)cc1	96	62*	38	74*	31	3
CNC(=O)Oc1ccc(N(C)C)cc1C(C)C	148	1	1	1	/	/

High-throughput results deposited in PubChem by several laboratories.
